Results taken from publication PMC3753203 (Journal of immunology (Baltimore, Md. : 1950), 2013).

Key:
trypsin/chymotrypsin = conditions: linear peptidic SE ligand, completely degraded; ref [11]; cited from earlier work
[1] = test system: osteoclast differentiation of DBA/1 mouse BMCs; conditions: 15-mer linear peptide; ref [10]; cited from earlier work
[2] = target: T1, recombinant mouse CRT (calreticulin) (Mus musculus, UniProt P14211); test: Surface plasmon resonance binding to immobilized CRT; conditions: SPR, 25°C, 10 mM HEPES pH 7.4, 50 mM KCl, 0.5 mM CaCl2, 100 μM ZnCl2, 0.005% surfactant P-20; mouse CRT immobilized 3000 RU; 10 μl/min; mean ± SEM
T1 sequence (P14211 18-416): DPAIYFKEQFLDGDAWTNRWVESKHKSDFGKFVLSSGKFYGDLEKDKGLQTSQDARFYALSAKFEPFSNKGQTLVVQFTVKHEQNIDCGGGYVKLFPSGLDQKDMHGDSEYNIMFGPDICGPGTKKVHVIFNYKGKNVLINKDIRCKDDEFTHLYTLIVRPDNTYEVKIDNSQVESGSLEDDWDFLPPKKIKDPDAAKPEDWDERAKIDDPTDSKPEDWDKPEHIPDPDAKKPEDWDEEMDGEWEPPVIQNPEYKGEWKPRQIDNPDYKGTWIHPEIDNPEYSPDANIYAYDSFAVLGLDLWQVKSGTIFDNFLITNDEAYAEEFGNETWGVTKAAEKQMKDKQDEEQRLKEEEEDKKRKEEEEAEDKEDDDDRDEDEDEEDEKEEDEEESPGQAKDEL

NO signaling [3] = test: NO signaling activation; assay type: cell-based; conditions: read-out: EC50 NO, Table I
[4] = test system: collagen-induced arthritis in mice; conditions: 15-mer SE peptidic ligand in vivo in mice; ref [10]; cited from earlier work
[5] = test system: osteoclasts in CIA joint tissues; test: OC abundance in joint tissue of CIA mice; assay type: in vivo, mouse; conditions: various doses incl. 'subclinical'; N=10 PBS, 5 per treatment group; TRAP
Method in brief: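 Limbs from CIA mice given weekly i.p. test compound or PBS decalcified 14 days in 10% EDTA, paraffin-embedded, serially sectioned and stained for TRAP (or H&E). TRAP-positive multinucleated cells counted; total across front and rear paws and knees, mean ± SEM. N=10 PBS, 5 per treatment group.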

[6] = test system: collagen-induced arthritis in DBA/1 mice; test: Collagen-induced arthritis: onset, incidence, arthritis score; assay type: in vivo, mouse; conditions: i.p.; for disease incidence: log-rank (Mantel-Cox)
[7] = test system: osteoclast formation of BMCs harvested from CIA mice; test: Ex vivo OC differentiation of BMCs from treated CIA mice; assay type: in vivo, mouse; conditions: 6 days OC-differentiating culture, dose-dependent pattern
Method in brief: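 DBA/1 mice (7 weeks) were immunised intradermally at the tail base with 100 μg chicken CII in CFA. They received test compound intraperitoneally once weekly at 0.0, 0.8, 8 or 80 ng/gm BW in 50 μl PBS. Bone marrow cells were then cultured for 6 days under OC-differentiating conditions (M-CSF 10 ng/ml; RANKL 20 ng/ml added after day 2). TRAP-positive multinucleated cells (>3 nuclei) were counted.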

[8] = test system: bone matrix degradation by DBA/1 mouse BMC-derived OCs; test: Degradation of artificial; assay type: cell-based; conditions: 100 nM c(HS4-4), primary DBA/1 BMCs, day 15, Von Kossa
Method in brief: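 Test compound (100 nM) or PBS was added to mouse BMC cultures on osteoblast-derived matrix. SaOS-2 cells (12,000/well) grew in McCoy's 5A/15% FBS; at 80–90% confluence they were switched to osteoblast differentiation medium (10% FBS, 2mM glutamine, ascorbic acid, 10mM β-glycerol phosphate) for 20–25 days, then removed with 15mM NH4OH. DBA/1 BMCs (200,000/well) received M-CSF 10 ng/ml for 2 days, then M-CSF plus RANKL 20 ng/ml. At day 15, cells were removed; remaining matrix was Von Kossa-stained, photographed and area-quantified.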

[9] = test system: bovine cortical bone disks / mouse BMC-derived OCs; test: Ex vivo degradation of bovine bone disks; assay type: cell-based; conditions: 100 nM c(HS4-4), mouse BMCs, 10 days, OC counts and resorption pits
Method in brief: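 Bovine cortical bone disks (5-mm) were sonicated in water, stored dry, and sterilised in ethanol plus 30 min UV. Culture ran 10 days, medium renewed every other day. TRAP-positive OCs per disk were counted; cells were sonicated off in ammonium hydroxide; disks were stained with 1% toluidine blue for 30 s; pits were counted across the whole surface by reflected light. Mean ± SEM.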

[10] = test system: osteoclast differentiation of DBA/1 mouse BMCs; test: In vitro OC differentiation, mouse bone marrow cells; assay type: cell-based; conditions: M-CSF + RANKL, 6 days
NO signaling [11] = conditions: ref [11]; cited from earlier work
bone damage in CIA mice = test: X-ray radiological scoring of bone damage in CIA mice; assay type: in vivo, mouse; conditions: 0.8 and 8.0 ng/gm BW, N = 10, score 0-5
Method in brief: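 CIA mice dosed weekly i.p. with 0.8 or 8.0 ng/gm BW test compound or PBS. Limbs X-rayed on a microradiography system (anode current 25mA, 4.5 s exposure). Coded films scored blind by a rheumatologist, front and rear paws separately, 0–5 (none to complete joint destruction). N=10.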

[12] = test system: TRAP-positive mononuclear (pre-OC) bone marrow cells; test: Pre-OC abundance in bone marrow of CIA mice; assay type: in vivo, mouse
Method in brief: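 Fresh bone marrow cells harvested from CIA mice dosed weekly i.p. with various amounts of test compound or PBS; TRAP staining used to enumerate pre-osteoclasts.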

[13] = test system: ROS production in RAW 264.7 pre-OC cells; test: ROS production; assay type: cell-based, mouse; conditions: RAW 264.7, 3 × 10^4/well, in words
Method in brief: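 RAW 264.7 cells, 3×10^4 per well, exposed to various test compound concentrations and loaded with CM-H2DCFDA. Fluorescence (ex 488/em 515 nm) read every 5 min over 500 min; ROS expressed as FU/min.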

[14] = test system: erosive bone damage in CIA mice; test: Micro-CT of bone damage in CIA mice; assay type: in vivo, mouse; conditions: all treated mice, various doses
Method in brief: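 Limbs from arthritic mice fixed in 10% formalin, stored in 70% ethanol, scanned in water: 80 kV, 80 μA, 0.508 mm Al filter plus acrylic beam flattener, 1600 ms/frame, 400 views at 0.5°, 4 frames averaged, 2×2 binning, 18 μm voxels. Bone masks for carpals, tarsals, calcaneus, talus, phalanges; thresholds 2000 HU cortical, 1200 HU trabecular.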

[15] = 80 ng/gm BW per week, N=10 per group
[16] = 800 ng/gm BW per week, N=10 per group

Substance: 65-KDLLEQKRAAVDTYC-79 [65-79*0401]
- time to complete degradation by trypsin/chymotrypsin (trypsin/chymotrypsin): ≤ 30 min
- osteoclastogenesis activation [1]: can activate osteoclastogenesis
- Affinity to CRT, ka [2]: 5.1 ± 4.8 ×10^4 1/Ms
- Affinity to CRT, kd [2]: 7.4 ± 3.1 ×10^−3 1/s
- EC50 (NO signaling [3]): 60 µM
- effect on erosive bone damage in CIA [4]: enhanced erosive bone damage in collagen-induced arthritis

Substance: 70-QKRAA-74 [70-74*0401]
- Affinity to CRT, ka [2]: 2.9 ± 2.9 ×10^2 1/Ms
- Affinity to CRT, kd [2]: 5.6 ± 5.1 ×10^−3 1/s

Substance: cQKRAA [c(HS4-4)]
- OC numbers in arthritic joints [5]: significantly higher numbers of OCs
- CIA soft tissue disease parameters (onset, incidence, score) ([6]; 0.8 ng/gm BW per week): no effect on any of the three CIA soft tissue disease parameters
- CIA soft tissue disease parameters (onset, incidence, score) ([6]; 8.0 ng/gm BW per week): no effect on any of the three CIA soft tissue disease parameters
- disease onset [6, 15]: significantly facilitated disease onset
- mean arthritis scores (joint swelling) ([6]; 80 ng/gm BW per week, N=10 per group, 4-point scale per paw): significantly increased mean arthritis scores
- disease incidence [6, 15]: increased disease incidence
- mean arthritis scores, effect in the higher dose ([6]; 800 ng/gm BW per week ("the higher dose"), N=10 per group): but not in the higher dose
- disease onset [6, 16]: significantly facilitated disease onset
- disease incidence [6, 16]: increased disease incidence
- OCs formed ex vivo by BMCs from treated CIA mice [7]: significantly higher numbers of OCs in a similar dose-dependent pattern
- degradation of artificial bone matrix [8]: higher capacity to degrade artificial bone matrix
- degradation of bovine bone disks [9]: higher capacity to degrade artificial bone matrix and bovine bone disks ex vivo
- OC differentiation (in words) [10]: markedly enhanced OC differentiation in a dose-dependent manner
- NO signaling activation, concentration (NO signaling [11]): low nM concentrations
- bone damage (radiological score, X-ray) (bone damage in CIA mice): significantly higher bone damage
- TRAP-positive pre-OC cells in bone marrow ([12]; 80 ng/gm BW group): peak effect
- TRAP-positive mononuclear (pre-OC) cells in bone marrow, dose dependence ([12]; all c(HS4-4)-treated mice): dose-dependent effect
- Affinity to CRT, ka [2]: 2.7 ± 0.5 ×10^3 1/Ms
- Affinity to CRT, kd [2]: 1.4 ± 0.2 ×10^−3 1/s
- ROS signaling [13]: activated ROS signaling
- erosive bone damage (micro-CT) [14]: more severe erosive bone damage
- EC50 (NO signaling [3]): 0.001 µM
